Experimental data from ChEMBL document CHEMBL1255554, “9-Dihydroerythromycins as non-antibiotic motilin receptor agonists” (Bioorg Med Chem Lett, 2010).
Values after ≈ are worked out from the molar mass of the structure shown.

Legend:
Motilin receptor = Motilin receptor (Oryctolagus cuniculus, UniProt A5A4K8); assay: Agonist activity at motilin receptor in rabbit smooth muscle assessed as increase of muscle contraction; format: functional
[1] = biological target: Motilin receptor (Oryctolagus cuniculus) (UniProt A5A4K8); assay: Agonist activity at motilin receptor in rabbit smooth muscle assessed as increase of muscle contraction at EC90 concentration treated three cycles of administration measured after 4th dose; format: functional
Sequence of Motilin receptor (Oryctolagus cuniculus) (A5A4K8 as listed by the source): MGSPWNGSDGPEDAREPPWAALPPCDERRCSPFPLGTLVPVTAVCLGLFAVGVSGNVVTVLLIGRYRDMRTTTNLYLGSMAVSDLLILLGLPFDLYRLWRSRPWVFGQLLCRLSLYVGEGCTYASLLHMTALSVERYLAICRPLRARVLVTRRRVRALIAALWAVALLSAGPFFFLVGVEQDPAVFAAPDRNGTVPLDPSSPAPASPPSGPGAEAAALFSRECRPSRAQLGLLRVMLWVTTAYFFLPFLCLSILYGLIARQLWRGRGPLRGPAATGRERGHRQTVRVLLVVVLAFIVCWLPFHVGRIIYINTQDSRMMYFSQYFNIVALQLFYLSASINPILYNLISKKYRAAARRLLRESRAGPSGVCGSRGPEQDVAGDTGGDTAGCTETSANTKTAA
Outline: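 Rabbit smooth muscle strip contractility assay. Drug given at its EC90 concentration for three cycles of administration and washout. The contractile response is expressed as % response at the 4th dose.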

Streptococcus pneumoniae = assay: Antibacterial activity against erythromycin-sensitive Streptococcus pneumoniae ATCC 6301; format: functional
Outline: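 Minimal growth inhibitory concentration (MIC) determined against the highly erythromycin-sensitive strain Streptococcus pneumoniae ATCC6301.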

hERG (KCNH2) = hERG (KCNH2) (Homo sapiens, UniProt Q12809); assay: Inhibition of human ERG expressed in HEK cells at 30 uM; format: cell-based, HEK293; settings: HEK cells expressing human ERG
Sequence of hERG (KCNH2) (Q12809 whole entry): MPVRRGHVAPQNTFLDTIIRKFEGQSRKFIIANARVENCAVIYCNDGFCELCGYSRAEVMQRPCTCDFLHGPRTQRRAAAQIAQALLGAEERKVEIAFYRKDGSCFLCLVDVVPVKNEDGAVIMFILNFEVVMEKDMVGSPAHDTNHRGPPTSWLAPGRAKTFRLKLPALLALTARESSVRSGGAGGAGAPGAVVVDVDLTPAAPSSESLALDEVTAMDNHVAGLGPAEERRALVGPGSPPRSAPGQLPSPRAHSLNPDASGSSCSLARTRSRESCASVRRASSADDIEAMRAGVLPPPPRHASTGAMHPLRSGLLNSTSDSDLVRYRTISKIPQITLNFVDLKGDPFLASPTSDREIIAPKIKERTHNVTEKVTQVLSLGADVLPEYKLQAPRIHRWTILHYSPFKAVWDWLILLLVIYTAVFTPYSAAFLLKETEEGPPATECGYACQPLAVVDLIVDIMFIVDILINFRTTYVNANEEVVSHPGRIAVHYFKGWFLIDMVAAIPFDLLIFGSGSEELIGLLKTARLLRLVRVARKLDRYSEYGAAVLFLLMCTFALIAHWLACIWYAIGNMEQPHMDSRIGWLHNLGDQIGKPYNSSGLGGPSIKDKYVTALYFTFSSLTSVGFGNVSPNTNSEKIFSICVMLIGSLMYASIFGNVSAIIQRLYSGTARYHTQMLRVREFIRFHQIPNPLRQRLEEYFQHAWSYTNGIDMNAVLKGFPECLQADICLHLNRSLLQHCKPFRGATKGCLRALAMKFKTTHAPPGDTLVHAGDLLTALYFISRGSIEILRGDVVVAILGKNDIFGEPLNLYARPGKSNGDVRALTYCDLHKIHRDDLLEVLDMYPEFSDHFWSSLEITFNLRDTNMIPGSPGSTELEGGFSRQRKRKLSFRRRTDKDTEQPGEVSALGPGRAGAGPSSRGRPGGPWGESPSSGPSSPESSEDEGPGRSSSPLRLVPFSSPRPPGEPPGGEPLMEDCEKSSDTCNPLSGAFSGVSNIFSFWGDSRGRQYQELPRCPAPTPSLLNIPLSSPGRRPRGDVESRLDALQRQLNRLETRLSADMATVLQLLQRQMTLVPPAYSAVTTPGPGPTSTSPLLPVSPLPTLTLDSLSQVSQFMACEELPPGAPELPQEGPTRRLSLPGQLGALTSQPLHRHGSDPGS

Sequence of Motilin receptor (A5A4K8 whole entry): as the sequence (A5A4K8 as listed by the source) above

EC50 (Motilin receptor) | Activity [1] | MIC (Streptococcus pneumoniae) | Structure (SMILES) | inhibition at 30 µM (hERG (KCNH2))
260 nM | 76% | 32 µg/mL (≈ 41.9 µM) | CC[C@H]1OC(=O)[C@H](C)[C@@H](O[C@@H]2C[C@@](C)(OC)[C@@H](O)[C@H](C)O2)[C@H](C)[C@@H](O[C@@H]2O[C@H](C)C[C@H](N(C)C(C)C)[C@H]2O)[C@](C)(O)C[C@@H](C)[C@H](O)[C@H](C)[C@@H](O)[C@]1(C)O | 80%
> 5000 nM | – | – | CC[C@H]1OC(=O)[C@H](C)[C@@H](O[C@@H]2C[C@@](C)(OC)[C@@H](O)[C@H](C)O2)[C@H](C)[C@@H](O[C@@H]2O[C@H](C)C[C@H](N(C)CC(N)=O)[C@H]2O)[C@](C)(O)C[C@@H](C)[C@H](O)[C@H](C)[C@@H](O)[C@]1(C)O | –
350 nM | 90% | 128 µg/mL (≈ 165 µM) | CC[C@H]1OC(=O)[C@H](C)[C@@H](O[C@@H]2C[C@@](C)(OC)[C@@H](O)[C@H](C)O2)[C@H](C)[C@@H](O[C@@H]2O[C@H](C)C[C@H](N(C)C3CCC3)[C@H]2O)[C@](C)(O)C[C@@H](C)[C@H](O)[C@H](C)[C@@H](O)[C@]1(C)O | 38%
2400 nM | – | – | C=C(C)CN(C)[C@H]1C[C@@H](C)O[C@@H](O[C@@H]2[C@@H](C)[C@H](O[C@@H]3C[C@@](C)(OC)[C@@H](O)[C@H](C)O3)[C@@H](C)C(=O)O[C@H](CC)[C@@](C)(O)[C@H](O)[C@@H](C)[C@@H](O)[C@H](C)C[C@@]2(C)O)[C@@H]1O | –
3800 nM | – | – | CC[C@H]1OC(=O)[C@H](C)[C@@H](O[C@@H]2C[C@@](C)(OC)[C@@H](O)[C@H](C)O2)[C@H](C)[C@@H](O[C@@H]2O[C@H](C)C[C@H](N(C)CCF)[C@H]2O)[C@](C)(O)C[C@@H](C)[C@H](O)[C@H](C)[C@@H](O)[C@]1(C)O | –
> 5000 nM | – | 128 µg/mL (≈ 162 µM) | CC[C@H]1OC(=O)[C@H](C)[C@@H](O[C@@H]2C[C@@](C)(OC)[C@@H](O)[C@H](C)O2)[C@H](C)[C@@H](O[C@@H]2O[C@H](C)C[C@H](N(C)C3CCCC3)[C@H]2O)[C@](C)(O)C[C@@H](C)[C@H](O)[C@H](C)[C@@H](O)[C@]1(C)O | –
7300 nM | – | – | CC[C@H]1OC(=O)[C@H](C)[C@@H](O[C@@H]2C[C@@](C)(OC)[C@@H](O)[C@H](C)O2)[C@H](C)[C@@H](O[C@@H]2O[C@H](C)C[C@H](N(C)CCN)[C@H]2O)[C@](C)(O)C[C@@H](C)[C@H](O)[C@H](C)[C@@H](O)[C@]1(C)O | –
460 nM | 93% | > 128 µg/mL | CC[C@H]1OC(=O)[C@H](C)[C@@H](O[C@@H]2C[C@@](C)(OC)[C@@H](O)[C@H](C)O2)[C@H](C)[C@@H](O[C@@H]2O[C@H](C)C[C@H](N(C)C[C@@H](C)O)[C@H]2O)[C@](C)(O)C[C@@H](C)[C@H](O)[C@H](C)[C@@H](O)[C@]1(C)O | –
> 5000 nM | – | 16 µg/mL (≈ 21 µM) | CC[C@H]1OC(=O)[C@H](C)[C@@H](O[C@@H]2C[C@@](C)(OC)[C@@H](O)[C@H](C)O2)[C@H](C)[C@@H](O[C@@H]2O[C@H](C)C[C@H](NC3CCC3)[C@H]2O)[C@](C)(O)C[C@@H](C)[C@H](O)[C@H](C)[C@@H](O)[C@]1(C)O | –
5700 nM | – | 32 µg/mL (≈ 41.1 µM) | CC[C@H]1OC(=O)[C@H](C)[C@@H](O[C@@H]2C[C@@](C)(OC)[C@@H](O)[C@H](C)O2)[C@H](C)[C@@H](O[C@@H]2O[C@H](C)C[C@H](N(C)C3COC3)[C@H]2O)[C@](C)(O)C[C@@H](C)[C@H](O)[C@H](C)[C@@H](O)[C@]1(C)O | –
310 nM | – | 32 µg/mL (≈ 41.2 µM) | CC[C@H]1OC(=O)[C@H](C)[C@@H](O[C@@H]2C[C@@](C)(OC)[C@@H](O)[C@H](C)O2)[C@H](C)[C@@H](O[C@@H]2O[C@H](C)C[C@H](N(C)CC3CC3)[C@H]2O)[C@](C)(O)C[C@@H](C)[C@H](O)[C@H](C)[C@@H](O)[C@]1(C)O | –
300 nM | 71% | > 128 µg/mL | CC[C@H]1OC(=O)[C@H](C)[C@@H](O[C@@H]2C[C@@](C)(OC)[C@@H](O)[C@H](C)O2)[C@H](C)[C@@H](O[C@@H]2O[C@H](C)C[C@H](N(C)C3CCC3)[C@H]2O)[C@](C)(O)C[C@@H](C)[C@H](O)[C@H](C)[C@@H](O)[C@H]1C | –
210 nM | 86% | 8 µg/mL (≈ 10.4 µM) | CC[C@H]1OC(=O)[C@H](C)[C@@H](O[C@@H]2C[C@@](C)(OC)[C@@H](O)[C@H](C)O2)[C@H](C)[C@@H](O[C@@H]2O[C@H](C)C[C@H](N(C)CCO)[C@H]2O)[C@](C)(O)C[C@@H](C)[C@H](O)[C@H](C)[C@@H](O)[C@]1(C)O | –
2000 nM | – | 64 µg/mL (≈ 81 µM) | CC[C@H]1OC(=O)[C@H](C)[C@@H](O[C@@H]2C[C@@](C)(OC)[C@@H](O)[C@H](C)O2)[C@H](C)[C@@H](O[C@@H]2O[C@H](C)C[C@H](N(C)CC3(C)CC3)[C@H]2O)[C@](C)(O)C[C@@H](C)[C@H](O)[C@H](C)[C@@H](O)[C@]1(C)O | –
363 nM | 81% | – | CC[C@H]1OC(=O)[C@H](C)[C@@H](O[C@@H]2C[C@@](C)(OC)[C@@H](O)[C@H](C)O2)[C@H](C)[C@@H](O[C@@H]2O[C@H](C)C[C@H](N(C)CC(C)C)[C@H]2O)[C@](C)(O)C[C@@H](C)[C@H](O)[C@H](C)[C@@H](O)[C@]1(C)O | –

More lines, now with the values behind:

Structure (SMILES) | EC50 (Motilin receptor) | Activity [1] | MIC (Streptococcus pneumoniae) | inhibition at 30 µM (hERG (KCNH2))
CC[C@H]1OC(=O)[C@H](C)[C@@H](O[C@@H]2C[C@@](C)(OC)[C@@H](O)[C@H](C)O2)[C@H](C)[C@@H](O[C@@H]2O[C@H](C)C[C@H](N(C)CC(C)(C)O)[C@H]2O)[C@](C)(O)C[C@@H](C)[C@H](O)[C@H](C)[C@@H](O)[C@]1(C)O | 100 nM | 89% | > 128 µg/mL | 25%
CC[C@H]1OC(=O)[C@H](C)[C@@H](O[C@@H]2C[C@@](C)(OC)[C@@H](O)[C@H](C)O2)[C@H](C)[C@@H](O[C@@H]2O[C@H](C)C[C@H](N(C)C[C@H](C)O)[C@H]2O)[C@](C)(O)C[C@@H](C)[C@H](O)[C@H](C)[C@@H](O)[C@]1(C)O | 360 nM | 95% | 128 µg/mL (≈ 164 µM) | 16%
CC[C@H]1OC(=O)[C@H](C)[C@@H](O[C@@H]2C[C@@](C)(OC)[C@@H](O)[C@H](C)O2)[C@H](C)[C@@H](O[C@@H]2O[C@H](C)C[C@H](N(C)CCOC)[C@H]2O)[C@](C)(O)C[C@@H](C)[C@H](O)[C@H](C)[C@@H](O)[C@]1(C)O | 7700 nM | – | – | –
CC[C@H]1OC(=O)[C@H](C)[C@@H](O[C@@H]2C[C@@](C)(OC)[C@@H](O)[C@H](C)O2)[C@H](C)[C@@H](O[C@@H]2O[C@H](C)C[C@H](N(C)C(C)C)[C@H]2O)[C@](C)(O)C[C@@H](C)[C@H](O)[C@H](C)[C@@H](O)[C@H]1C | 106 nM | 79% | 128 µg/mL (≈ 171 µM) | –
CC[C@H]1OC(=O)[C@H](C)[C@@H](O[C@@H]2C[C@@](C)(OC)[C@@H](O)[C@H](C)O2)[C@H](C)[C@@H](O[C@@H]2O[C@H](C)C[C@H](NC(C)C)[C@H]2O)[C@](C)(O)C[C@@H](C)[C@H](O)[C@H](C)[C@@H](O)[C@]1(C)O | > 5000 nM | – | > 128 µg/mL | –
CC[C@H]1OC(=O)[C@H](C)[C@@H](O[C@@H]2C[C@@](C)(OC)[C@@H](O)[C@H](C)O2)[C@H](C)[C@@H](O[C@@H]2O[C@H](C)C[C@H](N(C)C[C@@H](C)O)[C@H]2O)[C@](C)(O)C[C@@H](C)[C@H](O)[C@H](C)[C@@H](O)[C@H]1C | 280 nM | 89% | > 128 µg/mL | 38%
CC[C@H]1OC(=O)[C@H](C)[C@@H](O[C@@H]2C[C@@](C)(OC)[C@@H](O)[C@H](C)O2)[C@H](C)[C@@H](O[C@@H]2O[C@H](C)C[C@H](N(C)CC(C)(C)O)[C@H]2O)[C@](C)(O)C[C@@H](C)[C@H](O)[C@H](C)[C@@H](O)[C@H]1C | 100 nM | 56% | > 128 µg/mL | –
CC[C@H]1OC(=O)[C@H](C)[C@@H](O[C@@H]2C[C@@](C)(OC)[C@@H](O)[C@H](C)O2)[C@H](C)[C@@H](O[C@@H]2O[C@H](C)C[C@H](N(C)C[C@H](C)O)[C@H]2O)[C@](C)(O)C[C@@H](C)[C@H](O)[C@H](C)[C@@H](O)[C@H]1C | 180 nM | 70% | > 128 µg/mL | –
CC[C@H]1OC(=O)[C@H](C)[C@@H](O[C@@H]2C[C@@](C)(OC)[C@@H](O)[C@H](C)O2)[C@H](C)[C@@H](O[C@@H]2O[C@H](C)C[C@H](N(C)CCCO)[C@H]2O)[C@](C)(O)C[C@@H](C)[C@H](O)[C@H](C)[C@@H](O)[C@]1(C)O | 700 nM | – | – | –
CC[C@H]1OC(=O)[C@H](C)[C@@H](O[C@H]2C[C@@](C)(OC)[C@@H](O)[C@H](C)O2)[C@H](C)[C@@H](O[C@@H]2O[C@H](C)C[C@H](N(C)C)[C@H]2O)[C@](C)(O)C[C@@H](C)C(=O)[C@H](C)[C@@H](O)[C@]1(C)O [ERYTHROMYCIN] | – | – | 0.03 µg/mL (≈ 0.0409 µM) | –
CC[C@H]1OC(=O)[C@H](C)[C@@H](O[C@@H]2C[C@@](C)(OC)[C@@H](O)[C@H](C)O2)[C@H](C)[C@@H](O[C@@H]2O[C@H](C)C[C@H](N(C)CC(O)CO)[C@H]2O)[C@](C)(O)C[C@@H](C)[C@H](O)[C@H](C)[C@@H](O)[C@]1(C)O (stereo not given in full) | 2500 nM | – | – | –
